From ChEMBL document CHEMBL2346593, “Novel adamantyl cannabinoids as CB1 receptor probes” (J Med Chem, 2013) come the findings set out here.

Activity calls are given as the source filed them.

Test [1] addresses Cannabinoid receptor 2 (Mus musculus, UniProt P47936). Put plainly: Displacement of [3H]CP-55940 from mouse CB2 receptor expressed in mouse spleen membrane by competitive binding assay. It is filed as cell membranes. In short, it runs like this: (§1)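 Competition-equilibrium binding against [3H]CP-55,940 in rat brain membranes (CB1), mouse spleen membranes (mCB2), or membranes of HEK293 cells expressing hCB2. IC50 was obtained by nonlinear regression and converted to Ki. Ki is the mean of three independent experiments, each run in duplicate.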
For orientation: Loss of bound radioactivity is the signal in a displacement assay; it reports binding, not function.

Test [2] addresses Cannabinoid receptor 2 (Homo sapiens, UniProt P34972). Put plainly: Displacement of [3H]CP-55940 from human CB2 receptor expressed in HEK293 cell membrane by competitive binding assay. It is filed as cell membranes. In short, it runs like this:
as §1

The target of test [3] is Cannabinoid receptor 1 (Rattus norvegicus, UniProt P20272). Put plainly: Displacement of [3H]CP-55940 from rat CB1 receptor expressed in rat brain membrane by competitive binding assay. Format: cell membranes.
Sequence of Cannabinoid receptor 1 (Rattus norvegicus, UniProt P20272) (P20272 whole entry): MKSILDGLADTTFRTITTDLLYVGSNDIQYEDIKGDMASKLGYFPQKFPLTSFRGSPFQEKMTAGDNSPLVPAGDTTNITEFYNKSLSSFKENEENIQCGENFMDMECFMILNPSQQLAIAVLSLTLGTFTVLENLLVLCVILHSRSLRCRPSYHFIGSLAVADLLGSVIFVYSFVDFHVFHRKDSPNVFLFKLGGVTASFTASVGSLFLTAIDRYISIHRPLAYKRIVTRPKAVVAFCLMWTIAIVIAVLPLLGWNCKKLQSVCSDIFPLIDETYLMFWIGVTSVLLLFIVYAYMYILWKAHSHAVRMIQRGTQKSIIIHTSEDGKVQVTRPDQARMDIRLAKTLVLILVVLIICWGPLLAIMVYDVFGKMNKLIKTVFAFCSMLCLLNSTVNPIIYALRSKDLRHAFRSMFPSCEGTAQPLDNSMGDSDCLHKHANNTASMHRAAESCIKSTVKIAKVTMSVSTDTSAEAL
Test [4] in a line: Selectivity ratio of Ki for mouse CB2 receptor to Ki for rat CB1 receptor.
The nature of test [5]: Selectivity ratio of Ki for human CB2 receptor to Ki for rat CB1 receptor.
Test [6] concerns the target Cannabinoid receptor 1 (Homo sapiens, UniProt P21554). Put plainly: Agonist activity at human CB1 receptor transfected in human U2OS cells assessed as beta-arrestin2-GFP aggregation after 40 mins. It is filed as cell-based.
In test [7] the test system is Rattus norvegicus. Put plainly: Antinociceptive activity in Sprague-Dawley rat assessed as increase in tail-flick latency period at 0.1 to 10 mg/kg, sc after 60 to 120 mins by tail-flick test. It is filed as functional, organism-based. Put shortly:
(§2)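 Female Sprague-Dawley rats (235–350 g; n = 5–7/group), retested at least 7 days apart. Compound was dissolved in 20% ethanol/20% emulphor/60% saline, diluted with saline, and given sc at 1.0 mL/kg. Radiant-heat tail-flick latency was measured over 6 h with a 6 s cutoff. %MPE = 100 × (test − baseline)/(6 − baseline). Dose-effect curves used each rat's maximum effect.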

Test [8] concerns Rattus norvegicus. Put plainly: Hypothermic effect in Sprague-Dawley rat assessed as decrease in core body temperature at 10 mg/kg. Format: functional. In short, it runs like this: (§3)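 Female Sprague-Dawley rats (n = 5–7/group), minimally restrained and isolated, each with a thermistor probe inserted 7 cm and taped to the tail. Two baselines were taken 15 min apart, then sc injection (20% ethanol/20% emulphor/60% saline diluted with saline, 1.0 mL/kg). Temperature was read every 30 min for 3 h, then hourly to 6 h, as change from mean baseline.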

Test [9] concerns Rattus norvegicus. Put plainly: Antinociceptive activity in Sprague-Dawley rat assessed as increase in tail-flick latency period at 0.1 to 10 mg/kg, sc after 6 hrs by tail-flick test. Format: functional, organism-based. Put shortly: as §2
(Thermal pain tests record how soon the animal reacts.)

Test [10] has as its system Rattus norvegicus. Put plainly: Hypothermic effect in Sprague-Dawley rat assessed as decrease in core body temperature at 1 mg/kg, sc measured over 6 hrs. It is filed as functional. Conditions: route subcutaneous. In short, it runs like this:
as §3

Test [11] has as its system Rattus norvegicus. Put plainly: Antinociceptive activity in Sprague-Dawley rat assessed as increase in tail-flick latency period at 1 mg/kg, sc by tail-flick test. Format: functional, organism-based. More on the design: dose 1 mg/kg. In short, it runs like this: as §2
Test [12] relates to Rattus norvegicus. Put plainly: Hypothermic effect in sc dosed Sprague-Dawley rat assessed as decrease in core body temperature after 60 mins to 6 hrs. It is filed as functional, organism-based. In short, it runs like this: as §3

Sequence of Cannabinoid receptor 2 (Homo sapiens, UniProt P34972) (P34972 whole entry): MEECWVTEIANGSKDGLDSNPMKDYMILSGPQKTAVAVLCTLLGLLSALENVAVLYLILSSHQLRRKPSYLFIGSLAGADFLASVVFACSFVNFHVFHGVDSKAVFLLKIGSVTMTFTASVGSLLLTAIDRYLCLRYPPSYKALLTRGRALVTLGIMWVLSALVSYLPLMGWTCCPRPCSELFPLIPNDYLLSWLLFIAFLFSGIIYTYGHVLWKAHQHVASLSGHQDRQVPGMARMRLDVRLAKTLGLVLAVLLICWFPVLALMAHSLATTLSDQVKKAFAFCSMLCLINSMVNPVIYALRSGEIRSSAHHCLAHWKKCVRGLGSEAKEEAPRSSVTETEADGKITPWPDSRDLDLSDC
Sequence of Cannabinoid receptor 1 (Homo sapiens, UniProt P21554) (P21554 whole entry): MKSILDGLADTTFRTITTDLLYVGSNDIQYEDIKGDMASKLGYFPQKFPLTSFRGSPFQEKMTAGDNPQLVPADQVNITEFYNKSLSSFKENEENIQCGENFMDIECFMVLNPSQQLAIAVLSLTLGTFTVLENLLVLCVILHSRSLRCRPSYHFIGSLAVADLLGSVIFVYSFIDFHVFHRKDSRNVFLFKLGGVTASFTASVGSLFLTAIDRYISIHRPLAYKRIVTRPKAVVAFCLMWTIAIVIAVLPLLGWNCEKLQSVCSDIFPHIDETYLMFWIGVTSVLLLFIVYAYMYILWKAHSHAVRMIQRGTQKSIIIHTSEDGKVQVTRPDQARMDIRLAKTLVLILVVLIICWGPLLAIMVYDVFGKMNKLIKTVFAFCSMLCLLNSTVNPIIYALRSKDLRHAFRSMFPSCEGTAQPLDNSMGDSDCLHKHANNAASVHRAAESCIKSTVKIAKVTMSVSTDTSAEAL
Sequence of Cannabinoid receptor 2 (Mus musculus, UniProt P47936) (P47936 whole entry): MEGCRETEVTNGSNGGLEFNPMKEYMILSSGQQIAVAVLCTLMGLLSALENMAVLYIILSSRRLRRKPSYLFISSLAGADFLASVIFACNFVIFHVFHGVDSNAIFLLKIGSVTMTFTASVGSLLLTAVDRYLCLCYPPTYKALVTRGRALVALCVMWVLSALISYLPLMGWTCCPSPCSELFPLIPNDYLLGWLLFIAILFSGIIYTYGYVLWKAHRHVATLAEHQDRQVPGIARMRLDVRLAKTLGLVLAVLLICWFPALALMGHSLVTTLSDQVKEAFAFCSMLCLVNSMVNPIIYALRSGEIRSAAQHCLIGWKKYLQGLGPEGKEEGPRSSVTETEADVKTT

Take `CC1(C)Oc2cc(C34CC5CC(CC(C5)C3)C4)cc(O)c2[C@@H]2C[C@@H](CO)CC[C@H]21`: the results for the inhibition constant Ki at Cannabinoid receptor 2 [1], at Cannabinoid receptor 2 [2] and on Cannabinoid receptor 1 [3] were 0.0651 µM, 0.121 µM and 0.0301 µM, respectively. The Ratio Ki in test [4] worked out at 2.2; in [5], 4.
The matching figures for `CC1(C)Oc2cc(C34CC5CC(CC(C5)C3)C4)cc(O)c2[C@@H]2C[C@H](CC#N)CC[C@H]21`: 0.087 µM, 0.1 µM, 0.0487 µM, 1.8 and 2.1.
For `CC(C)(C)C(=O)OCC1=CC[C@@H]2[C@@H](C1)c1c(O)cc(C34CC5CC(CC(C5)C3)C4)cc1OC2(C)C`, the figures for the Ki on Cannabinoid receptor 2 [1], on Cannabinoid receptor 2 [2] and on Cannabinoid receptor 1 [3] were 0.126 µM, 0.0492 µM and 0.0165 µM, respectively. Also, the results for the Ratio Ki in [4] and in test [5] were 7.6 and 3, respectively.
The matching figures for `CC1(C)Oc2cc(C34CC5CC(CC(C5)C3)C4)cc(O)c2[C@@H]2C[C@H](C=O)CC[C@H]21`: 0.0257 µM, 0.0055 µM, 0.0529 µM, 0.5 and 0.1.
The matching figures for `Cc1ccc2c(c1)-c1c(O)cc(C34CC5CC(CC(C5)C3)C4)cc1OC2(C)C`: 0.0422 µM, 0.0635 µM, 0.062 µM, 0.7 and 1.
As to `CC1(C)Oc2cc(C34CC5CC(CC(C5)C3)C4)cc(O)c2[C@@H]2CC(CO)=CC[C@H]21`, the values for the Ki on Cannabinoid receptor 2 [1], on Cannabinoid receptor 2 [2] and at Cannabinoid receptor 1 [3] were 0.0106 µM, 0.014 µM and 0.0072 µM, respectively. Besides, the Ratio Ki in test [4] was determined as 1.5; in test [5] it was 1.9. On Cannabinoid receptor 1 [6], the EC50 (in general, the concentration at which the effect is half-maximal) worked out at 0.23 µM.
Turning to `CC1(C)Oc2cc(C34CC5CC(CC(C5)C3)C4)cc(O)c2[C@@H]2C[C@H](CCO)CC[C@H]21`, the Ki (as a rule, a dissociation constant, usually derived from enzyme kinetics or from competition with a known ligand) was 0.0384 µM at Cannabinoid receptor 2 [1], 0.0333 µM on Cannabinoid receptor 2 [2] and 0.0086 µM on Cannabinoid receptor 1 [3]. Besides, the Ratio Ki in [4] is 4.5; in test [5], 3.9.
Regarding `CC1(C)Oc2cc(C34CC5CC(CC(C5)C3)C4)cc(O)c2[C@@H]2CC(=O)CC[C@H]21`, the Ki on Cannabinoid receptor 2 [1] amounted to 0.25 µM; at Cannabinoid receptor 2 [2], 0.338 µM.
For `CO/C=C\[C@@H]1CC[C@@H]2[C@@H](C1)c1c(O)cc(C34CC5CC(CC(C5)C3)C4)cc1OC2(C)C`, the results for the Ki at Cannabinoid receptor 2 [1], on Cannabinoid receptor 2 [2] and on Cannabinoid receptor 1 [3] were 0.0903 µM, 0.0672 µM and 0.031 µM, respectively. Further, the values for the Ratio Ki in test [4] and in test [5] were 2.9 and 2.2, respectively.
The matching figures for `CC1(C)Oc2cc(C34CC5CC(CC(C5)C3)C4)cc(O)c2[C@@H]2C[C@@H](C=O)CC[C@H]21`: 0.0201 µM, 0.009 µM, 0.0482 µM, 0.4 and 0.2.
The matching figures for `CC1(C)Oc2cc(C34CC5CC(CC(C5)C3)C4)cc(O)c2-c2cc(O)ccc21`: 0.251 µM, 0.551 µM, 0.0886 µM, 2.8 and 6.2.
`CC1(C)Oc2cc(C34CC5CC(CC(C5)C3)C4)cc(O)c2[C@@H]2C[C@@H](CC=O)CC[C@H]21`: the Ki on Cannabinoid receptor 2 [1] came out at 0.0081 µM; on Cannabinoid receptor 2 [2] it was 0.0078 µM; on Cannabinoid receptor 1 [3], 0.0175 µM. In addition, the Ratio Ki amounted to 0.5 in [4] and 0.4 in test [5].
As for `CC1(C)Oc2cc(C34CC5CC(CC(C5)C3)C4)cc(O)c2[C@@H]2C[C@@H](O)CC[C@H]21`, the Ki on Cannabinoid receptor 2 [1] is 0.255 µM; at Cannabinoid receptor 2 [2], 0.672 µM; at Cannabinoid receptor 1 [3] it was 0.146 µM.
With `CC1(C)Oc2cc(C34CC5CC(CC(C5)C3)C4)cc(O)c2[C@@H]2C[C@H](O)CC[C@H]21`, the Ki was determined as 0.0394 µM at Cannabinoid receptor 2 [1], 0.0405 µM at Cannabinoid receptor 2 [2] and 0.0239 µM at Cannabinoid receptor 1 [3].
With `CC1=CC[C@@H]2[C@@H](C1)c1c(O)cc(C34CC5CC(CC(C5)C3)C4)cc1OC2(C)C`, the result with Rattus norvegicus [7] and in the test with Rattus norvegicus [9] was Active. The outcome in the test on Rattus norvegicus [8] was inactive. The EC50 on Cannabinoid receptor 1 [6] is 1.53 µM.
As for `COc1ccc2c(c1)-c1c(O)cc(C34CC5CC(CC(C5)C3)C4)cc1OC2(C)C`, the inhibitory constant (Ki) on Cannabinoid receptor 2 [1] was determined as 0.95 µM; at Cannabinoid receptor 2 [2], 0.338 µM; at Cannabinoid receptor 1 [3], 0.507 µM. The Ratio Ki in test [4] was determined as 1.9; in [5], 0.7.
Consider `CC1(C)Oc2cc(C34CC5CC(CC(C5)C3)C4)cc(O)c2[C@@H]2C[C@H](CO)CC[C@H]21`, for which the Ki at Cannabinoid receptor 2 [1] came to 0.0121 µM; on Cannabinoid receptor 2 [2], 0.0113 µM; at Cannabinoid receptor 1 [3], 0.0049 µM. The T with Rattus norvegicus [10] stood at 6.4 °C. Further, the Ratio Ki in [4] is 2.5; in test [5], 2.3. Also, the outcome with Rattus norvegicus [11] was Active. For the same compound, the EC50 on Cannabinoid receptor 1 [6] stood at 0.096 µM. Besides, the Activity entry in the test with Rattus norvegicus [12] was “Dose-dependent effect”.
Take `CC1(C)Oc2cc(C34CC5CC(CC(C5)C3)C4)cc(O)c2[C@@H]2C[C@H](CC=O)CC[C@H]21`: the Ki on Cannabinoid receptor 2 [1] amounted to 0.0343 µM; at Cannabinoid receptor 2 [2] it was 0.0112 µM; on Cannabinoid receptor 1 [3], 0.0132 µM. For the same compound, the Ratio Ki in test [4] worked out at 2.6; in [5] it was 0.8.
The matching figures for `CC1(C)Oc2cc(C34CC5CC(CC(C5)C3)C4)cc(O)c2[C@@H]2C[C@H](CI)CC[C@H]21`: 0.346 µM, 0.262 µM, 0.241 µM, 1.4 and 1.1.
The matching figures for `CC1(C)Oc2cc(C34CC5CC(CC(C5)C3)C4)cc(O)c2[C@@H]2C[C@@H](CCO)CC[C@H]21`: 0.021 µM, 0.365 µM, 0.0409 µM, 0.5 and 8.9.
`CC1(C)Oc2cc(C34CC5CC(CC(C5)C3)C4)cc(O)c2-c2cc(CO)ccc21`: the Ki on Cannabinoid receptor 2 [1] was found to be 0.0323 µM; on Cannabinoid receptor 2 [2], 0.0467 µM; at Cannabinoid receptor 1 [3], 0.0021 µM. The figures for the Ratio Ki in [4] and in [5] were 15.4 and 22.2, respectively. For the same compound, the T with Rattus norvegicus [8] worked out at 4.1 °C. The EC50 on Cannabinoid receptor 1 [6] worked out at 0.45 µM.
